Results as given in ChEMBL document CHEMBL1124779, “Synthesis and antitumor activity of 1-[[(dialkylamino)alkyl]amino]-4-methyl-5H-pyrido[4,3-b]benzo[e]- and -benzo[g])indoles. A new class of antineoplastic agents” (1990).
Converted amounts (≈) assume the structure as drawn.

Tests used:
[1] = Tested for cytotoxicity in the multiple tumor disk diffusion soft agar assay at the dose of 15 ug/disk against solid tumor C38; range is 450-525; type: functional, Mus musculus
Outline: (§1)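 Soft agar disk diffusion: bottom layer 0.8% noble agar, top layer 0.47% noble agar, both in 1:1 CMRL-Fischer medium with 11% horse serum. Top layer seeded with 5×10^3 L1210 cells or 10^6 solid tumor cells (C38, PO3). Drug applied on a dried 6-mm filter-paper disk. Incubation 7-11 days. Inhibition zone measured by inverted microscope, in units (1 unit = 30 μm).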

L1210 [2] = experiment: Cytotoxicity in the multiple tumor disk diffusion soft agar assay at the dose of 15 ug/disk against leukemia L1210; type: functional, Mus musculus; outline: as §1
P388 [3] = experiment: In vivo T/C (survival time treated/survival time control x 100) was determined against P388 leukemia cells at 40 mg/Kg; type: functional, Mus musculus
Outline: (§2)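 B6D2 F1 mice, at least five per group, were inoculated ip on day 0 with 10^6 viable P388 cells (25 mL/kg). Compounds were dissolved in distilled water and given ip (25 mL/kg) daily on days 1–4. Mortality was checked daily, with necropsy of dead animals. T/C×100 was median survival, treated versus control. Survivors beyond 50 days counted as cured and were excluded from the median.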

L1210 [4] = experiment: Tested for cytotoxicity in the multiple tumor disk diffusion soft agar assay at the dose of 15 ug/disk against leukemia L1210; range is 475-600; type: functional, Mus musculus; outline: as §1
P388 [5] = experiment: In vitro cytotoxicity was determined against P388 leukemia cells; type: functional; details: Mus musculus, read-out: ID50 (the source's name)
Outline: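 P388 cells in exponential growth, RPMI 1640 with 2 mM glutamine, 10 μM 2-mercaptoethanol and 10% FCS, 5% CO2, 37 °C. Cells at 10^5 cells/mL. Drugs in distilled water added on day 0. Cells counted by Coulter counter after 96 h. ID50 (μg/mL, 50% inhibition of proliferation) estimated by regression of concentration/response data.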

[6] = Cytotoxicity in the multiple tumor disk diffusion soft agar assay at the dose of 15 ug/disk against solid tumor PO3; type: functional, Mus musculus; outline: as §1
[7] = Cytotoxicity in the multiple tumor disk diffusion soft agar assay at the dose of 15 ug/disk against solid tumor C38.; type: functional, Mus musculus; outline: as §1
L1210 [8] = experiment: Tested for cytotoxicity in the multiple tumor disk diffusion soft agar assay at the dose of 15 ug/disk against leukemia L1210; range is 450-525; type: functional, Mus musculus; outline: as §1
L1210 [9] = experiment: Tested for cytotoxicity in the multiple tumor disk diffusion soft agar assay at the dose of 15 ug/disk against leukemia L1210; range is 550-680; type: functional, Mus musculus; outline: as §1
L1210 [10] = experiment: Tested for cytotoxicity in the multiple tumor disk diffusion soft agar assay at the dose of 15 ug/disk against leukemia L1210; type: functional, Mus musculus; outline: as §1
P388 [11] = experiment: In vivo T/C (survival time treated/survival time control x 100) was determined against P388 leukemia cells at 20 mg/Kg; type: functional, Mus musculus; outline: as §2
[12] = Tested for cytotoxicity in the multiple tumor disk diffusion soft agar assay at the dose of 15 ug/disk against solid tumor PO3; range is 300-450; type: functional, Mus musculus; outline: as §1
[13] = Tested for cytotoxicity in the multiple tumor disk diffusion soft agar assay at the dose of 15 ug/disk against solid tumor C38; U = 32 uM; type: functional, Mus musculus; outline: as §1
[14] = Tested for cytotoxicity in the multiple tumor disk diffusion soft agar assay at the dose of 15 ug/disk against solid tumor PO3; type: functional, Mus musculus; outline: as §1
L1210 [15] = experiment: Tested for cytotoxicity in the multiple tumor disk diffusion soft agar assay at the dose of 15 ug/disk against leukemia L1210; range is 300-380; type: functional, Mus musculus; outline: as §1
L1210 [16] = experiment: Tested for cytotoxicity in the multiple tumor disk diffusion soft agar assay at the dose of 15 ug/disk against leukemia L1210; U = 32 uM; type: functional, Mus musculus; outline: as §1
L1210 [17] = experiment: In vivo T/C (survival time treated/survival time control x 100) was determined against L1210 leukemia cells at 40 mg/Kg; type: functional, Mus musculus
Outline: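 B6D2 F1 mice, at least five per group, were inoculated ip on day 0 with 10^5 viable L1210 cells (25 mL/kg). Compounds were dissolved in distilled water and given ip (25 mL/kg) on days 1–4. Deaths were checked daily, with necropsy to separate tumor from toxic death. T/C×100 was median survival of treated over controls. Mice surviving over 50 days counted as cured and were excluded from the median.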

In the case of Cc1cnc(NCCCN(C)C)c2c3c4ccccc4ccc3n(C)c12, the Cytotoxicity [1] is reported as 450 U, the Cytotoxicity (L1210 [2]) is reported as 425 U and the “T/C x100” value (P388 [3]) is reported as 164. The Cytotoxicity (L1210 [4]) was 475 U, the IC50 (P388 [5]) was 0.05 mg/L (≈ 0.144 µM) and the Cytotoxicity [6] was 550 U.
With COc1ccc2c(ccc3[nH]c4c(C)cnc(NCC(C)CN(C)C)c4c32)c1 (stereo not drawn) the Cytotoxicity (L1210 [2]) was 425 U, the “T/C x100” value (P388 [3]) was 151 and the Cytotoxicity [7] was 425 U. The Cytotoxicity (L1210 [8]) was 450 U, the IC50 (P388 [5]) was 0.55 mg/L (≈ 1.46 µM) and the Cytotoxicity [6] was 375 U.
For COc1ccc2c(ccc3c2c2c(NCCCN(C)C)ncc(C)c2n3C)c1, the Cytotoxicity (L1210 [9]) was 550 U, the Cytotoxicity (L1210 [2]) was 425 U and the “T/C x100” value (P388 [3]) was 150. It also gave a Cytotoxicity [7] of 325 U, an IC50 (P388 [5]) of 0.5 mg/L (≈ 1.33 µM) and a Cytotoxicity [6] of 200 U.
With Cc1c[nH]c(NCCCN(C)C)c2c3ccc4c(O)cccc4c3nc1-2 the Cytotoxicity (L1210 [2]) was 450 U, the Cytotoxicity [7] was 400 U and the IC50 (P388 [5]) was 0.05 mg/L (≈ 0.143 µM). For the same compound, the Cytotoxicity (L1210 [10]) was 500 U, the “T/C x100” value (P388 [11]) was 169 and the Cytotoxicity [12] was 300 U.
CCN(CC)CCCNc1ncc(C)c2c1c1ccc3ccccc3c1n2C gave a Cytotoxicity [13] of 500 U, a Cytotoxicity [14] of 200 U and an IC50 (P388 [5]) of 0.375 mg/L (≈ 1 µM). For the same compound, the “T/C x100” value (P388 [11]) was 108, the Cytotoxicity (L1210 [15]) was 300 U and the Cytotoxicity (L1210 [16]) was 450 U.
In the case of CCN(CC)CCCNc1[nH]cc(C)c2nc3ccc4cc(OC)ccc4c3c1-2, the “T/C x100” value (P388 [3]) is reported as 189, the “T/C x100” value (L1210 [17]) is reported as 112 and the IC50 (P388 [5]) is reported as 1 mg/L (≈ 2.56 µM).
